Assay results pooled from the literature.
MAP2K5: Dual specificity mitogen-activated protein kinase kinase 5 (MAP2K5, Homo sapiens, UniProt Q13163)

| SMILES | target | effect on | action | method | concentration | endpoint | result |
| --- | --- | --- | --- | --- | --- | --- | --- |
| CN1CC[C@@]2(C)c3cc(OC(=O)Nc4ccccc4)ccc3N(C)[C@@H]12 | Muscarinic acetylcholine receptor M5 (CHRM5, Homo sapiens, UniProt P08912) | ligand displacement | – | radioligand | 10 µM | inhibition | 6.5% |
| Nc1ncc(-c2nc(N3CCOCC3)nc(N3CCOCC3)n2)c(C(F)F)n1 | MAP2K5 | binding | – | competition with immobilised ligand | 10 µM | remaining binding | 39% |
| COc1ncccc1-c1cnn2ccc(N3CCN(C(=O)OC(C)C)CC3)nc12 | Peripheral plasma membrane protein CASK (CASK, Homo sapiens, UniProt O14936) | binding | – | competition with immobilised ligand | 1 µM | remaining binding | 93% |
| C#Cc1n[nH]c2c(-c3cn(C(C)c4ccccn4)c(=O)[nH]c3=O)cc(F)cc12 (centres unmarked) | Fibroblast growth factor receptor 1 (FGFR1, Homo sapiens, UniProt P11362) | enzyme activity | inhibitor | – | 1 µM | inhibition | 3.8% |
| CO[C@H]1/C=C/O[C@@]2(C)Oc3c(C)c(O)c4c(O)c(c(/C=N/N5CCN(C6CCCC6)CC5)c(O)c4c3C2=O)NC(=O)/C(C)=C\C=C\[C@H](C)[C@H](O)[C@@H](C)[C@@H](O)[C@@H](C)[C@H](OC(C)=O)[C@@H]1C | dppA (Mycobacterium tuberculosis, UniProt I6X811) | thermal stability | – | – | 100 µM | ΔTm | > 1.5 °C |
| Cc1nn(C)cc1-c1nc2c(N3CCN(Cc4ccc(Cl)cc4)CC3)c(Cl)cnc2[nH]1 | MAP2K5 | binding | – | competition with immobilised ligand | 1 µM | remaining binding | 58% |
| Sc1ncnc2nc[nH]c12 | Replicase polyprotein 1a, main protease (Severe acute respiratory syndrome-related coronavirus, UniProt P0C6U8) | enzyme activity | inhibitor | – | 200 µM | remaining activity | 49% |
| CCN(CC)CCCC[C@H](NC(=O)[C@H](CC(C)C)NC(=O)[C@H](C)NC(=O)[C@H](Cc1ccccc1)NC(=O)c1ccc(C(C)(C)C)cc1)C(=O)N[C@@H](CO)C(=O)OC | Melanocortin receptor 4 (MC4R, Homo sapiens, UniProt P32245) | ligand displacement | – | radioligand | 10 µM | remaining binding | 84% |
